This note sets out measurements from PubChem BioAssay AID1517 (The Scripps Research Institute Molecular Screening Center, 2009).

The assay addresses Transitional endoplasmic reticulum ATPase (Homo sapiens) (UniProt P55072). Kind of assay: blockers of p97 ATP hydrolysis – biochemical, confirmation (AID 1517).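 Note: 0% = DMSO wells and 100% = wells lacking p97 protein.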 The conditions noted are these: recombinant p97 ATPase, Kinase-Glo ATP luminescence; at 8 µM; stronger effect = higher value. In a few lines: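 Assay system: Recombinant p97 ATPase enzyme protein | Medium: pH 8.0 Tris with MgCl2, EDTA, DTT | Dosing: 8 µM single dose | Schedule: 30 min compound–enzyme preincubation at 25 °C, then 3 h ATP reaction | Measured by: Kinase-Glo luminescence | Control set: DMSO wells without compound and wells lacking p97 enzyme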
On the technique in general: Kinase-Glo reads ATP consumption through a luciferase reaction.

This is one part of the list. Values without a mark were called inactive.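 Rule for the calls: active = percent inhibition of p97 ATPase above a set limit, the primary screen's mean plus 3 SD (cut at about 15% in these data); inactive = the rest.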

Chain of Transitional endoplasmic reticulum ATPase (Homo sapiens) (P55072 whole entry, looked up): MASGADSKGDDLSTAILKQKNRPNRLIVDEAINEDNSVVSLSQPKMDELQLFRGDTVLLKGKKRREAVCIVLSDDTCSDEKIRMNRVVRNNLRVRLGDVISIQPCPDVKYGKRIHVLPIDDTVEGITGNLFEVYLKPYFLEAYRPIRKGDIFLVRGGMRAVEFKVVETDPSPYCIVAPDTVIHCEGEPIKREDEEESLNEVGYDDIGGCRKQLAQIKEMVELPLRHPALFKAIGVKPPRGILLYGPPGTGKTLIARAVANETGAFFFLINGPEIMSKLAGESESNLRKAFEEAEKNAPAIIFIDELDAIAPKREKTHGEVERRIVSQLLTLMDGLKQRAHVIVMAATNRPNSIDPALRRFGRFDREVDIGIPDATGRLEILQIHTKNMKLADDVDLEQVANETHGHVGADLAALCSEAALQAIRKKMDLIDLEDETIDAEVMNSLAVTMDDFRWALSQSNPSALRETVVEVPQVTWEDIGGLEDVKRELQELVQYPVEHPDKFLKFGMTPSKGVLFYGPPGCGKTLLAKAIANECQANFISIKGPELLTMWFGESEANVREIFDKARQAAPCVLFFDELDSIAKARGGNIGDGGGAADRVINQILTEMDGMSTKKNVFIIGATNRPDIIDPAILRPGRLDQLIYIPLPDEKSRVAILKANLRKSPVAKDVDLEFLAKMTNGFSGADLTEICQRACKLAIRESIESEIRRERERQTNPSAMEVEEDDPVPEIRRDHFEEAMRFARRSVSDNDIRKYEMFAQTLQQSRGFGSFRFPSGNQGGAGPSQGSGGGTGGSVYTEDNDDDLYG

With `O=c1[nH]c(CN2CC=C(c3ccccc3)CC2)nc2scc(-c3cccs3)c12`, the inhibition (as a rule, the relative decrease from the control value, in per cent) is 10.8%.
